# Assay outcomes as filed in PubChem BioAssay.
# CXCR6 block: CXCR6 receptor inhibitors, primary screen, cell-based, beta-arrestin, luminescence, CHO-K1 PathHunter, 1536-well; C-X-C chemokine receptor type 6 (Homo sapiens), O00574; inhibition, % at 20 µM; actives 0.36% (n = 360,000); in the data active = inhibition above about 34%, passing the limit was not always enough;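 also: antagonist mode with CXCL16 agonist at 10 nM final; 0% = 10 nM CXCL16 with DMSO and 100% = unstimulated wells without agonist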
# APJ agonist: agonists of human apelin receptor APJ, primary screen, CHO-K1 cells, PathHunter beta-arrestin, luminescence | activation, % at 20 µM | 0% DMSO wells, 100% apelin | AID 2520, 2010 | P35414 | actives 0.11% (n = 330,000);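 active = activation more than six SD over the plate average, tested at 20 µM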;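 also: 0% = DMSO alone and 100% = apelin-13 at 10 nM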
#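 Material: CHO-K1 APJ beta-arrestin complementation cell line; Input: cell density 1000 per well; Incubation: compound stimulation 90 min at 25 °C, detection 60 min; Signal: luminescence from split beta-galactosidase complementation, Galacton Star/Emerald II substrate; Controls: DMSO-only wells as negative, 10 nM Apelin-13 as positive control.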
# CCR6 antagonist: CCR6 receptor antagonists, primary screen, cell-based, CHO-K1, luminescence, beta-arrestin, uHTS | C-C chemokine receptor type 6 (Homo sapiens), P51684 | CHO-K1 CCR6 PathHunter beta-arrestin, CCL20-stimulated | inhibition, % at 20 µM | actives 0.49% (n = 340,000);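 active = compounds whose inhibition of the agonist-driven luminescence signal at 20 µM reaches about 50%, limit read from the data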;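 also: cells stimulated with CCL20 at 14 nM final; plate controls were DMSO with CCL20 for no effect and DMSO without agonist for full effect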
# Target sequence (P51684 whole entry, looked up): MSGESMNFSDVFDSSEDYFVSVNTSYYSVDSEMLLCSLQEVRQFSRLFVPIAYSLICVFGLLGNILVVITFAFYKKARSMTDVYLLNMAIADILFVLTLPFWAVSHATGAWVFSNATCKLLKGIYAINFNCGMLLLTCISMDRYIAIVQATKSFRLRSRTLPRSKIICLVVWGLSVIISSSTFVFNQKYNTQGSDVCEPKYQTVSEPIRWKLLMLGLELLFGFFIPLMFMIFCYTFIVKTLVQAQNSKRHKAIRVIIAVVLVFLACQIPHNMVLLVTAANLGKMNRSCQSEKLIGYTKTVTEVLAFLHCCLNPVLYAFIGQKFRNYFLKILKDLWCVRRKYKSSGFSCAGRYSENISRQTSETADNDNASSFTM
# APJ antagonist: antagonists of human apelin receptor APJ, primary screen, CHO-K1 cells, beta-arrestin complementation, luminescence; P35414; inhibition, % at 20 µM; actives 0.32% (n = 330,000);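 active = inhibition above about 40% at 20 µM, limit read from the data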;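 also: cells challenged with 10 nM apelin-13 agonist together with compound; plate controls were apelin-13 plus DMSO wells for no effect and DMSO wells lacking apelin-13 for full effect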
# EBI2 antag: EBI2 receptor antagonists, beta-arrestin recruitment, primary screen, cell-based, luminescence, 7a,25-OHC stimulation, uHTS; inhibition, % at 5 µM; 7a,25-OHC stimulated; actives 0.81% (n = 360,000); in the data active = inhibition above about 38%;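 also: enzyme fragment complementation signal reports receptor beta-arrestin coupling in cells; 0% = agonist plus DMSO wells and 100% = wells without agonist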
# * marks the source's active call; other numbers are inactive results; · = no result given. Sampled rows, rich in hits. Any-hit rate of the full collection: about 1.5%.
SMILES,CXCR6 block,APJ agonist,CCR6 antagonist,APJ antagonist,EBI2 antag
O=[N+]([O-])c1ccc2c(c1Nc1ccccc1)=NC1(CCCCC1)N=2,12,6,-7,4,66*
CC(=O)Nc1ccc(Nc2c3c4c(cccc4n(C)c2=O)C(=O)c2ccccc2-3)cc1,26,-1,52*,21,13
COc1ccc(NC(=O)c2nc(S(=O)(=O)Cc3cccc(C)c3)ncc2Cl)c(OC)c1,3,3,2,-8,50*
Cc1ccsc1CN(C(=O)c1ccccc1)C1CCS(=O)(=O)C1 (stereo not given),4,-2,6,7,0
CCN(CC)c1ccc(NC2=C(Cl)C(=O)c3ccccc3C2=O)cc1,34,·,57*,·,37
O=C(NN=C1c2ccccc2-c2ccccc21)c1cccc(Br)c1,46*,-4,47,40,13
CN1CCN(S(=O)(=O)c2cc([N+](=O)[O-])ccc2N/N=C/c2ccc(Cl)cc2)CC1,3,4,-3,8,-9
CC[C@H]1O[C@H](C)CC2=C1C(=O)OC(C)(C)O2,-2,·,·,·,5
CCc1nc2ccc(C(=O)Nc3cc(-c4ccccc4)ccc3OC)cn2c1N(C)Cc1nccs1,9,·,·,·,40
N=C1/C(=C\c2ccc(-c3ccc(C(=O)O)cc3)o2)C(=O)N=C2SC=C(c3ccccc3)N12,34,·,53*,·,14
C[C@@H](C(=O)Nc1ccc2ccccc2c1)[C@@H]1C[C@@]1(C)[C@@H](NC(=O)c1ccccc1)c1ccccc1,2,5,7,-15,54*
CCN(CC)c1ccc(/C=N/N=C(c2ccccc2)c2ccccc2)c(O)c1,2,-1,21,5,66*
COc1ccc(NC(=O)Nc2ccc3nc([C@@H]4O[C@H](CO)[C@@H](O)[C@H](O)[C@H]4O)[nH]c3c2)cc1OC1CCCC1,-7,·,·,·,-1
COCCN(C(=O)COC(=O)C1CCCCC1)c1c(N)n(Cc2ccccc2)c(=O)[nH]c1=O,5,·,·,·,-17
COc1ccccc1C(=O)NCC(=O)OC(C)C(=O)N(C)C1CCCCC1 (stereo not given),6,-1,2,21,-3
CC(C)N1C(=O)/C(=C/c2nc3ccccc3c(=O)n2-c2ccccc2)c2ccccc21,13,-1,11,31,56*
CCNC1=C(Cl)C(=O)c2ccccc2C1=O,7,-1,-11,-27,0
Cc1ccc(SCC2(O)CCN(S(=O)(=O)c3ccc(Cl)cc3)CC2)cc1,-3,1,2,2,28
COc1ccc(C(=O)O/N=C2\C(=O)N(C)c3ccccc32)cc1,27,-2,59*,17,40
Cc1sc(/C=C2\C(=O)ON=C2c2ccccc2)cc1Br,·,-3,·,2,·
CC(C)CN(C(=O)COC(=O)CSc1ccc(Br)cc1)C1CCS(=O)(=O)C1 (stereo not given),-2,-4,-3,12,3
O=C(N=Nc1c(O)[nH]c2ccc([N+](=O)[O-])cc12)c1cc(-c2ccccc2Cl)nc2ccccc12,36,-2,65*,13,-1
COc1cccc(CN(C)C(=O)c2ccc(OCC(=O)N3CCOCC3)c(OC)c2)c1,1,-5,4,3,4
CC(C)CC(=O)N1CCN(C(=O)c2cccc(F)c2)CC1,-4,0,-16,10,-4
CC(C)(C)c1ccc(NC(=O)CNC2CCCc3ccccc32)cc1 (stereo not given),-6,-1,8,3,-15
SMILES,CXCR6 block,APJ agonist,CCR6 antagonist,APJ antagonist,EBI2 antag
CCC(C)NC(=O)C1CCN(C(=O)c2ccccc2)CC1 (stereo not given),2,0,11,3,4
O=C1Nc2ccccc2/C1=C\C(=O)c1ccccc1,16,-4,35,14,61*
FC(F)(F)c1cccc(NC(=S)NNC(=S)Nc2ccc(Cl)cc2)c1,·,-2,·,0,·
CCCCn1nnnc1C(c1ccnc2ccccc12)N1CCN(C/C=C/c2ccccc2)CC1 (stereo not given),9,·,·,·,27
CNc1c(NS(=O)(=O)c2ccc(Br)cc2)c(=O)oc2ccccc12,-5,-2,12,21,0
O=C(N/N=C/c1cn(-c2ccccc2)nc1-c1cccs1)c1ccncc1,8,0,53*,-14,8
CCCCNc1c(-c2ccc(OC)c(SC(C)CC)c2)nc2ccc(Cl)cn12 (stereo not given),-7,-1,-4,-14,21
Oc1c(I)cc(Cl)c2cccnc12,36*,-4,55*,17,14
O=S(=O)(O)c1cc(O)c(N=Nc2ccc(O)cc2O)c2ccccc12,39*,·,62*,·,3
Cc1[nH]n(-c2ccccc2)c(=O)c1C(C[N+](=O)[O-])c1ccc(Br)cc1 (stereo not given),45*,2,36,14,1
O=C(C#Cc1ccccc1)c1cccc([N+](=O)[O-])c1,91*,0,93*,35,32
COc1ccc(OCCN2CCC(C(=O)NC(c3ccc(OC)cc3)c3ccccn3)CC2)cc1 (stereo not given),7,·,·,·,21
O=C(/C=C/c1cccc(Cl)c1)c1nc2ccccc2[nH]1,9,0,32,8,56*
COCCN1C[C@@H](CO)O[C@@H](n2cnc3c(N4CCN(c5ccccc5)CC4)ncnc32)C1,2,·,·,·,-6
CCOC(=O)C1(Cc2ccc(Cl)cc2)CCN(C(=O)CCc2cnccn2)CC1,-4,-4,62*,-26,-4
Cc1cc2c(cc1C)-n1nnnc1C(N1CCN(CC(=O)NC(C)C)CC1)C(=O)N2 (stereo not given),·,·,·,·,-2
Oc1ccccc1-c1nnc(COc2ccc(Cl)cc2Cl)o1,20,-3,14,0,1
O=C(O)c1ccccc1C(=O)Nc1ccccc1,0,-2,-5,5,8
O=C(NC1CCCCC1)C(c1ccc(O)c(O)c1)N(C(=O)Cn1nnc2ccccc21)c1cccc(O)c1 (stereo not given),0,4,15,-10,5
